# Test results reported in ChEMBL document CHEMBL1124366, “Synthesis and biological properties of N63-carboxamides of teicoplanin antibiotics. Structure-activity relationships” (J Med Chem, 1989).
# Key:
# [1] = test system: Streptococcus pyogenes; test: In vitro minimum inhibitory concentration against Streptococcus pyogenes C 203; type: functional
# [2] = test system: Staphylococcus aureus; test: In vitro minimum inhibitory concentration against Staphylococcus aureus Tour; type: functional
# [3] = test system: Staphylococcus epidermidis; test: In vitro minimum inhibitory concentration against Staphylococcus epidermis ATCC 12228; type: functional
# [4] = test system: Streptococcus pneumoniae; test: In vitro minimum inhibitory concentration against Streptococcus pneumoniae UC41; type: functional
# [5] = test system: Streptococcus pyogenes; test: Subcutaneously administration into mice infected with Streptococcus pyogenes C 203; type: functional; details: sc
# Procedure, shortened: (§1)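 Mice (five per treatment group, five groups) infected intraperitoneally with about 10⁵ cells of Strep. pyogenes C 203, about 100× the LD50. ED50 (mg/kg) was calculated from the percentage of mice surviving at each dose on day 7.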
# [6] = test system: Enterococcus faecalis; test: In vitro minimum inhibitory concentration against Streptococcus faecalis ATCC 7080; type: functional
# [7] = test system: Gram-negative bacteria; test: Minimum inhibitory concentration of compound against Gram negative bacteria
# [8] = test system: Ac2-L-Lys-D-Ala-D-Ala peptide; test: Association constant with Ac2-L-Lys-D-Ala-D-Ala
# Procedure, shortened: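 UV difference spectroscopy at 24 ± 2 °C in 4-cm unthermostated cells. Antibiotic was at 30 μM in 10% MeOH in sodium phosphate buffer, pH 9, and titrated with Ac2-L-Lys-D-Ala-D-Ala. ΔA was monitored at 294 nm. Ka was taken from the slope of a Scatchard plot.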
# [9] = test system: Streptococcus pyogenes; test: In vivo effective dose given perorally to mice infected with Streptococcus pyogenes C 203; type: functional; details: po; procedure, shortened: as §1
# [10] = test system: Proteus vulgaris; test: In vitro minimum inhibitory concentration against Proteus vulgaris X 19 ATCC 881; type: functional
# [11] = test system: Pseudomonas aeruginosa; test: In vitro minimum inhibitory concentration against Pseudomonas aeruginosa ATCC 10145; type: functional
# [12] = test system: Escherichia coli; test: In vitro minimum inhibitory concentration against Escherichia coli SKF 12140; type: functional
# [13] = test system: Staphylococcus haemolyticus; test: In vitro minimum inhibitory concentration against Staphylococcus hemolyticus 602 cell line; type: functional; details: strain 602
Structure (SMILES),MIC [1],MIC [2],MIC [3],MIC [4],ED50 [5],MIC [6],MIC [7],Ka [8],ED50 [9],MIC [10],MIC [11],MIC [12],MIC [13]
CC(=O)N[C@@H]1[C@H](O[C@@H]2c3ccc(c(Cl)c3)Oc3cc4cc(c3O)Oc3ccc(cc3Cl)C[C@H]3NC(=O)[C@H](N)c5ccc(O)c(c5)Oc5cc(O)cc(c5)[C@H](NC3=O)C(=O)N[C@H]4C(=O)N[C@H]3C(=O)N[C@@H]2C(=O)N[C@H](C(=O)NCCN2CCCC2)c2cc(O)cc(O[C@H]4O[C@H](CO)[C@@H](O)[C@@H](O)[C@@H]4O)c2-c2cc3ccc2O)O[C@@H](CO)[C@@H](O)[C@@H]1O,0.12 µg/mL,0.25 µg/mL,0.25 µg/mL,0.5 µg/mL,0.41 mg/kg,0.5 µg/mL,> 128 µg/mL,–,–,–,–,–,–
CCOC(=O)CNC(=O)[C@H]1NC(=O)[C@H]2NC(=O)[C@H](NC(=O)[C@@H]3NC(=O)[C@H]4NC(=O)[C@@H](Cc5ccc(c(Cl)c5)Oc5cc3cc(c5O[C@@H]3O[C@@H](CO)[C@@H](O)[C@H](O)[C@@H]3NC(=O)CCCCCCC(C)C)Oc3ccc(cc3Cl)[C@H]2O[C@@H]2O[C@@H](CO)[C@@H](O)[C@H](O)[C@@H]2NC(C)=O)NC(=O)[C@H](N)c2ccc(O)c(c2)Oc2cc(O)cc4c2)c2ccc(O)c(c2)-c2c(O[C@H]3O[C@H](CO)[C@@H](O)[C@@H](O)[C@@H]3O)cc(O)cc21,0.06 µg/mL,0.25 µg/mL,0.12 µg/mL,0.06 µg/mL,0.1 mg/kg,0.12 µg/mL,–,120000 M⁻¹,> 300 mg/kg,–,–,–,–
CC(=O)N[C@@H]1[C@H](O[C@@H]2c3ccc(c(Cl)c3)Oc3cc4cc(c3O)Oc3ccc(cc3Cl)C[C@H]3NC(=O)[C@H](N)c5ccc(O)c(c5)Oc5cc(O)cc(c5)[C@H](NC3=O)C(=O)N[C@H]4C(=O)N[C@H]3C(=O)N[C@@H]2C(=O)N[C@H](C(=O)NCCCN(C)C)c2cc(O)cc(O[C@H]4O[C@H](CO)[C@@H](O)[C@@H](O)[C@@H]4O)c2-c2cc3ccc2O)O[C@@H](CO)[C@@H](O)[C@@H]1O,0.12 µg/mL,0.5 µg/mL,0.12 µg/mL,0.5 µg/mL,0.81 mg/kg,1 µg/mL,> 128 µg/mL,–,–,–,–,–,–
CCN(CC)CCCNC(=O)[C@H]1NC(=O)[C@H]2NC(=O)[C@H](NC(=O)[C@@H]3NC(=O)[C@H]4NC(=O)[C@@H](Cc5ccc(c(Cl)c5)Oc5cc3cc(c5O)Oc3ccc(cc3Cl)[C@H]2O[C@@H]2O[C@@H](CO)[C@@H](O)[C@H](O)[C@@H]2NC(C)=O)NC(=O)[C@H](N)c2ccc(O)c(c2)Oc2cc(O)cc4c2)c2ccc(O)c(c2)-c2c(O[C@H]3O[C@H](CO)[C@@H](O)[C@@H](O)[C@@H]3O)cc(O)cc21,0.12 µg/mL,0.25 µg/mL,0.06 µg/mL,0.5 µg/mL,0.3 mg/kg,0.5 µg/mL,> 128 µg/mL,–,–,–,–,–,–
N[C@H]1C(=O)N[C@@H]2Cc3ccc(c(Cl)c3)Oc3cc4cc(c3O)Oc3ccc(cc3Cl)[C@@H](O)[C@@H]3NC(=O)[C@H](NC(=O)[C@@H]4NC(=O)[C@@H](NC2=O)c2cc(O)cc(c2)Oc2cc1ccc2O)c1ccc(O)c(c1)-c1c(O)cc(O)cc1[C@@H](C(=O)NC(CCC(=O)O)C(=O)O)NC3=O (stereo not given in full),0.12 µg/mL,0.12 µg/mL,0.12 µg/mL,0.12 µg/mL,5 mg/kg,0.5 µg/mL,–,82000 M⁻¹,–,> 128 µg/mL,> 128 µg/mL,> 128 µg/mL,–
CN(C)CCCNC(=O)[C@H]1NC(=O)[C@H]2NC(=O)[C@H](NC(=O)[C@@H]3NC(=O)[C@H]4NC(=O)[C@@H](Cc5ccc(c(Cl)c5)Oc5cc3cc(c5O)Oc3ccc(cc3Cl)[C@H]2O)NC(=O)[C@H](N)c2ccc(O)c(c2)Oc2cc(O)cc4c2)c2ccc(O)c(c2)-c2c(O)cc(O)cc21,0.06 µg/mL,0.06 µg/mL,0.016 µg/mL,0.12 µg/mL,0.31 mg/kg,0.12 µg/mL,–,55000 M⁻¹,–,16 µg/mL,32 µg/mL,8 µg/mL,–
N[C@H]1C(=O)N[C@@H]2Cc3ccc(c(Cl)c3)Oc3cc4cc(c3O)Oc3ccc(cc3Cl)[C@@H](O)[C@@H]3NC(=O)[C@H](NC(=O)[C@@H]4NC(=O)[C@@H](NC2=O)c2cc(O)cc(c2)Oc2cc1ccc2O)c1ccc(O)c(c1)-c1c(O)cc(O)cc1[C@@H](C(=O)O)NC3=O [TEICOPLANIN AGLYCON],0.12 µg/mL,0.06 µg/mL,0.016 µg/mL,0.12 µg/mL,0.95 mg/kg,0.12 µg/mL,–,30000 M⁻¹,–,128 µg/mL,> 128 µg/mL,64 µg/mL,0.25 µg/mL
CCCCN(CCCC)CCCNC(=O)[C@H]1NC(=O)[C@H]2NC(=O)[C@H](NC(=O)[C@@H]3NC(=O)[C@H]4NC(=O)[C@@H](Cc5ccc(c(Cl)c5)Oc5cc3cc(c5O)Oc3ccc(cc3Cl)[C@H]2O[C@@H]2O[C@@H](CO)[C@@H](O)[C@H](O)[C@@H]2NC(C)=O)NC(=O)[C@H](N)c2ccc(O)c(c2)Oc2cc(O)cc4c2)c2ccc(O)c(c2)-c2c(O[C@H]3O[C@H](CO)[C@@H](O)[C@@H](O)[C@@H]3O)cc(O)cc21,0.12 µg/mL,1 µg/mL,0.06 µg/mL,0.5 µg/mL,0.18 mg/kg,0.5 µg/mL,> 128 µg/mL,–,–,–,–,–,–
CC(=O)N[C@@H]1[C@H](O[C@@H]2c3ccc(c(Cl)c3)Oc3cc4cc(c3O)Oc3ccc(cc3Cl)C[C@H]3NC(=O)[C@H](N)c5ccc(O)c(c5)Oc5cc(O)cc(c5)[C@H](NC3=O)C(=O)N[C@H]4C(=O)N[C@H]3C(=O)N[C@@H]2C(=O)N[C@H](C(=O)NCCN2CCOCC2)c2cc(O)cc(O[C@H]4O[C@H](CO)[C@@H](O)[C@@H](O)[C@@H]4O)c2-c2cc3ccc2O)O[C@@H](CO)[C@@H](O)[C@@H]1O,0.12 µg/mL,0.25 µg/mL,0.06 µg/mL,0.5 µg/mL,1.6 mg/kg,1 µg/mL,> 128 µg/mL,–,–,–,–,–,–
CN(C)CCCCCCCNC(=O)[C@H]1NC(=O)[C@H]2NC(=O)[C@H](NC(=O)[C@@H]3NC(=O)[C@H]4NC(=O)[C@@H](Cc5ccc(c(Cl)c5)Oc5cc3cc(c5O)Oc3ccc(cc3Cl)[C@H]2O)NC(=O)[C@H](N)c2ccc(O)c(c2)Oc2cc(O)cc4c2)c2ccc(O)c(c2)-c2c(O)cc(O)cc21,0.06 µg/mL,0.06 µg/mL,0.06 µg/mL,0.12 µg/mL,0.95 mg/kg,0.12 µg/mL,–,50000 M⁻¹,–,128 µg/mL,128 µg/mL,16 µg/mL,0.12 µg/mL
NCCCNC(=O)[C@H]1NC(=O)[C@H]2NC(=O)[C@H](NC(=O)[C@@H]3NC(=O)[C@H]4NC(=O)[C@@H](Cc5ccc(c(Cl)c5)Oc5cc3cc(c5O)Oc3ccc(cc3Cl)[C@H]2O)NC(=O)[C@H](N)c2ccc(O)c(c2)Oc2cc(O)cc4c2)c2ccc(O)c(c2)-c2c(O)cc(O)cc21,0.06 µg/mL,0.12 µg/mL,0.06 µg/mL,0.12 µg/mL,1.25 mg/kg,0.12 µg/mL,–,26000 M⁻¹,–,32 µg/mL,32 µg/mL,4 µg/mL,0.12 µg/mL
CNCCCNC(=O)[C@H]1NC(=O)[C@H]2NC(=O)[C@H](NC(=O)[C@@H]3NC(=O)[C@H]4NC(=O)[C@@H](Cc5ccc(c(Cl)c5)Oc5cc3cc(c5O[C@@H]3O[C@@H](CO)[C@@H](O)[C@H](O)[C@@H]3NC(=O)CCCCCCC(C)C)Oc3ccc(cc3Cl)[C@H]2O[C@@H]2O[C@@H](CO)[C@@H](O)[C@H](O)[C@@H]2NC(C)=O)NC(=O)[C@H](N)c2ccc(O)c(c2)Oc2cc(O)cc4c2)c2ccc(O)c(c2)-c2c(O[C@H]3O[C@H](CO)[C@@H](O)[C@@H](O)[C@@H]3O)cc(O)cc21,0.06 µg/mL,0.12 µg/mL,0.06 µg/mL,0.12 µg/mL,0.14 mg/kg,0.12 µg/mL,–,66000 M⁻¹,112 mg/kg,–,–,–,0.12 µg/mL
